Laboratory results reported in ChEMBL document CHEMBL1153797, “Prenylxanthones and a bicyclo[3.3.1]nona-2,6-diene derivative from the fungus Emericella rugulosa” (J Nat Prod, 2009).
≈ marks a conversion by molar mass, not a printed value. Calls of active or inactive are those of the source. The calls are words filed in the database; no cut-off is given here.

Key:
[1] = system: Plasmodium falciparum; experiment: Antimalarial activity against multidrug-resistant Plasmodium falciparum K1 assessed as inhibition of [3H]hypoxanthine uptake by microculture radioisotope technique; assay type: functional, organism-based
How it was run: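 In vitro culture of multidrug-resistant P. falciparum K1 parasites (Trager–Jensen method). Growth measured by [3H]-hypoxanthine uptake in a microculture radioisotope format. IC50 taken as the concentration giving 50% reduction in parasite growth. Artemisinin served as the reference standard.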

[2] = system: Mycobacterium tuberculosis; experiment: Antimycobacterial activity against Mycobacterium tuberculosis H37Ra by microplate Alamar blue assay; assay type: functional
How it was run: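 M. tuberculosis H37Ra tested by microplate Alamar Blue assay. Activity reported as MIC. Isoniazid and kanamycin sulfate were run as reference drugs.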

[3] = Cytotoxicity against human BC1 cells by SRB assay; assay type: functional, cell-based
How it was run: (§1)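 Human cell lines were epidermoid carcinoma KB, breast cancer BC1 and small-cell lung cancer NCI-H187. Cytotoxicity was read by the Skehan colorimetric method, and IC50 was reported in µg/mL. Ellipticine served as the reference substance.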

[4] = system: KB; experiment: Cytotoxicity against human KB cells by SRB assay; assay type: functional, cell-based; how it was run: as §1
[5] = system: NCI-H187; experiment: Cytotoxicity against human NCI-H187 cells by SRB assay; assay type: functional, cell-based; how it was run: as §1
[6] = Homo sapiens, BC1, read-out: IC50
[7] = Homo sapiens, NCI-H187, read-out: IC50
[8] = Plasmodium falciparum, K1, read-out: IC50

Row | SMILES | IC50 [1] | MIC [2] | IC50 ([3]; bc1) | IC50 ([4]; kb) | IC50 ([5]; nci-h187) | IC50 [3, 6] | IC50 [5, 7] | IC50 [1, 8] | IC50 ([4]; Homo sapiens, KB, read-out: IC50)
1 | C=C(C)[C@H]1COc2c(C)cc3oc4c(C[C@H](O)C(C)(C)OCC)ccc(O)c4c(=O)c3c2[C@@H]1O [TAJIXANTHONE ETHANOATE] | Not Active | inactive | Not Active | Not Active | Not Active | – | – | – | –
2 | Cc1c2ccncc2c(C)c2c1[nH]c1ccccc12 [ELLIPTECINE] | – | – | – | – | – | 0.32 µg/mL (≈ 1.3 µM) | 0.26 µg/mL (≈ 1.06 µM) | – | –
3 | C=C(C)[C@H]1COc2c(C)cc3oc4c(CC=C(C)C)ccc(O)c4c(=O)c3c2[C@@H]1O [SHAMIXANTHONE] | Not Active | inactive | Not Active | Not Active | Not Active | – | – | – | –
4 | C=C(C)[C@H](O)Cc1ccc(O)c2c(=O)c3c4c(c(C)cc3oc12)OC[C@H](C(=C)C)[C@H]4O [RUGULOXANTHONE C] | Not Active | inactive | Not Active | Not Active | Not Active | – | – | – | –
5 | C=C(C)[C@H]1COc2c(C)cc3oc4c(C[C@H](O)C(C)(C)OC)ccc(O)c4c(=O)c3c2[C@@H]1O [TAJIXANTHONE METHANOATE] | Not Active | inactive | Not Active | Not Active | Not Active | – | – | – | –
6 | C=C(C)[C@H]1COc2c(C)cc3oc4c(CC(=O)C(C)C)ccc(O)c4c(=O)c3c2[C@@H]1O [RUGULOXANTHONE B] | Not Active | inactive | Not Active | Not Active | Not Active | – | – | – | –
7 | C=C(C)[C@H]1COc2c(C)cc3oc4c([C@@H](OC)[C@@H]5OC5(C)C)ccc(O)c4c(=O)c3c2[C@@H]1OC(C)=O | Not Active | inactive | Not Active | Not Active | Not Active | – | – | – | –
8 | C[C@@H]1CC[C@H]2[C@@H](C)C(=O)O[C@@H]3O[C@@]4(C)CC[C@@H]1[C@]32OO4 [ARTEMISININ] | – | – | – | – | – | – | – | 0.001 µg/mL (≈ 0.00354 µM) | –
9 | C=C(C)[C@@H]1COc2c(C)cc3oc4c(C[C@@H]5OC5(C)C)ccc(O)c4c(=O)c3c2[C@H]1O [TAJIXANTHONE] | Not Active | inactive | Not Active | Not Active | Not Active | – | – | – | –
10 | NC[C@H]1O[C@H](O[C@H]2[C@H](O)[C@@H](O[C@H]3O[C@H](CO)[C@@H](O)[C@H](N)[C@H]3O)[C@H](N)C[C@@H]2N)[C@H](O)[C@@H](O)[C@@H]1O.O=S(=O)(O)O [KANAMYCIN SULFATE] | – | 2 µg/mL | – | – | – | – | – | – | –
11 | C=C(C(=O)CC)[C@H]1[C@@]2(C)C=C(C)C[C@]1(C)C=C(C)[C@@H]2/C(C)=C\[C@@H]1C=CC(=O)C1 [RUGULOSONE] | – | 12.5 µg/mL (≈ 33 µM) | – | – | – | 1.3 µg/mL (≈ 3.43 µM) | 1.3 µg/mL (≈ 3.43 µM) | 1.9 µg/mL (≈ 5.02 µM) | 2.6 µg/mL (≈ 6.87 µM)
12 | NNC(=O)c1ccncc1 [ISONIAZID] | – | 0.04 µg/mL (≈ 0.292 µM) | – | – | – | – | – | – | –
13 | C=C(C)[C@H]1COc2c(C)cc3oc4c([C@H](OC)[C@@H]5OC5(C)C)ccc(O)c4c(=O)c3c2[C@@H]1O | Not Active | inactive | Not Active | Not Active | Not Active | – | – | – | –
14 | C=C(C)[C@H]1COc2c(C)cc3oc4c(CC(C)(C)C=O)ccc(O)c4c(=O)c3c2[C@@H]1O [RUGULOXANTHONE A] | Not Active | inactive | Not Active | Not Active | Not Active | – | – | – | –
15 | C=C(C)[C@H]1COc2c(C)cc3oc4c(C[C@H](O)C(C)(C)O)ccc(O)c4c(=O)c3c2[C@@H]1O.O [TAJIXANTHONE HYDRATE] | Not Active | inactive | Not Active | Not Active | Not Active | – | – | – | –
